Screens: PubChem, several laboratories
H69AR inhibit: growth inhibitors of human H69AR lung tumor cells; H69AR lung tumor viability, ATP luminescence, 72 h; stronger effect = lower value; viability, % at 10 µM; 85,000 tested, 6% active;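 active = viability at or below 40%; inactive = viability above 40%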;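 also: multidrug resistant small cell line overexpressing MRP-1 efflux transporter; 100% = mean luminescence of untreated control wells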
HUVEC inhibit: blocks proliferation of human endothelial cells; AID 648; HUVEC proliferation, CellTiter-Glo luminescence, 72 h; stronger effect = lower value; viability, % at 10 µM (by protocol); 86,000 tested, 1.1% active;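 active = viability at or below 30%; inactive = viability above 30%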;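 also: 100% = median luminescence of DMSO-only cell control wells on each plate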
Lung fibro prol: blocks proliferation of human lung fibroblasts; AID 719; viability, % at 10 µM; LL 47 human lung fibroblast viability, ATP luminescence; stronger effect = lower value; 85,000 tested, 1.1% active;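 active = viability at or below 50% in the single dose screen; inactive = viability above 50%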;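 also: compound exposure lasted 72 h before the ATP readout; 100% = median luminescence of untreated cell-only wells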
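Material: human lung fibroblast line LL 47, low passage; Evaluation: viability percentage against median untreated-cell control; Buffer or medium: 15% FBS in IMEM; Incubation: 72 h compound exposure at 37 °C after overnight plating; Dosing: 0.1% DMSO in all compound wells; Measured by: CellTiter-Glo luminescence.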
Pyk2 oligo antag: Pyk2 (human) oligomerization antagonism | Q14289 | Q293 cells, Pyk2 FERM NanoBiT luminescence; stronger effect = lower value | z-score (the deposit names both 25 µM and 10 µM) | 99,000 tested, 0.83% active | AID 1347419;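 active = Z-score of -3 or lower, scaled per plate to the spread of control and sample wells; inactive = z-score above -3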;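 also: negative z-score means lost luminescence so less FERM oligomerization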
HCT116 bCat-KO: beta-catenin-lacking colon tumor cell growth suppression. 140,000 tested, 1.5% active. HCT116 beta-catenin knockout viability, CellTiter-Glo, 60 h; stronger effect = lower value. AID 818. viability, % at 10 µM;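 active = viability at or under a set limit, the compound median less 4 SD, cut at about 6% in these data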;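 also: 0% = Hyamine 1622 control at 20 µM and 100% = untreated cell control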
PTEN del growth: PTEN-deleted cell growth suppression | HCT116 PTEN-null viability, CellTiter-Glo, 60 h; stronger effect = lower value | viability, % at 10 µM | 140,000 tested, 1.2% active | AID 827;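 active = viability at or below a set limit, 4 SD under the median of all tested compounds, cut at about 3.7% in these data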;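 also: PTEN knockout HCT116 line with beta catenin targeted HCT116 as companion control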
* marks the source's active call; other numbers are inactive results; nt = no result shown. The entries come from a sample that favours hits as a whole.

SMILES	H69AR inhibit	HUVEC inhibit	Lung fibro prol	Pyk2 oligo antag	HCT116 bCat-KO	PTEN del growth
Cc1ccc(S(=O)(=O)CCc2nc3ccccc3n2CCC#N)cc1	13.8*	99.6	112.9	0.52	19.1	16.1
CCOC(=O)c1[nH]c2ccc(OC)cc2c1NC(=O)c1nonc1C	94.2	100.5	101.8	-0.92	94.6	100.3
CCOc1cc(/C=N/NC(N)=S)cc(Br)c1OCc1ccccc1C	nt	nt	nt	-0.83	11.2	25.4
Cc1ccc2c(c1)c1c3n2CCCN(Cc2ccccc2)C3CCC1 (stereo not given)	36.4*	82.3	86.0	1.64	77.9	76.3
CCOC(=O)COc1ccc(S(=O)(=O)N2CCN(c3ccccc3)CC2)cc1	nt	nt	nt	nt	92.5	86.1
COc1ccc(-c2nnc(NC(=O)c3cc(Cl)ccc3Cl)o2)cc1	30.1*	50.2	75.7	nt	29.4	21.9
COC(=O)c1ccc(NC(=O)CN(C2CCCCC2)S(C)(=O)=O)cc1	37.9*	89.8	88.4	-0.05	76.7	63.4
COc1ccc(NC(=O)c2cccs2)cc1OC	107.1	97.4	105.8	-0.41	102.9	80.6
N#Cc1c(-c2ccccc2)c(C#N)c2nc3ccccc3n2c1N	nt	nt	nt	nt	78.4	71.3
COCC(=O)Nc1c(C(=O)Nc2ccccc2OC)oc2ccccc12	72.5	74.7	100.8	-0.83	66.2	68.2
Cc1cc2c3c(c1)C1(C(=O)N3C(C)(C)CC2C)C(C#N)=C(N)Oc2n[nH]c(C)c21 (stereo not given)	19.9*	73.9	93.1	-1.33	27.1	26.6
Cc1ccc(C2C3=C(CCCC3=O)N=C3c4ccccc4C(=O)C32)cc1 (stereo not given)	nt	nt	nt	nt	83.1	75.2
O=C(CCNc1ccc(F)cc1)c1ccco1	1.1*	74.7	91.1	0.28	64.4	52.0
COc1ccccc1/C=C/C1(C(=O)NC2CCCC2)CC(=O)N1c1ccc(C)cc1 (stereo not given)	2.1*	39.1	47.6*	-2.61	10.3	9.7
COc1cccc(C2C3=C(CC(C)(C)CC3=O)Nc3cc4c(cc32)OCO4)c1 (stereo not given)	32.2*	77.8	94.0	nt	94.5	94.1
CCn1cc(Cl)c(C(=O)N2N=C3/C(=C/c4cccs4)CCCC3C2c2cccs2)n1 (stereo not given)	37.9*	75.4	92.2	-1.21	53.6	50.9
CCCSc1nc(O)c(C(c2ccc(OC)c(O)c2)c2c(O)nc(SCCC)n(C)c2=O)c(=O)n1C	nt	nt	nt	nt	92.5	91.6
N#C/C(=C\c1cn(-c2ccccc2)nc1-c1ccccc1)S(=O)(=O)c1ccccc1	nt	nt	nt	1.48	97.8	94.8
O=C(OCc1c(Cl)nc2sccn12)c1cc2c(s1)CCCC2	99.3	105.2	nt	1.28	91.1	98.4
CN1C(=O)/C(=C2\SC(N3CCCCCC3)=NC2=O)c2ccccc21	48.8	78.1	86.5	-0.35	65.1	nt
CC1C/C(=N\Nc2ccc(S(N)(=O)=O)cc2[N+](=O)[O-])CC(C)(C)C1 (stereo not given)	nt	nt	nt	nt	61.5	61.2
COc1cccc(S(=O)(=O)Nc2ccc(C(=O)N3CCOCC3)cc2)c1	98.6	78.5	101.9	0.9	101.0	96.4
Cc1cc(Cl)cc(Cl)c1CNc1c([N+](=O)[O-])c(=O)oc2ccccc12	nt	nt	nt	nt	90.3	86.9
Cc1cccc(C)c1OCC(=O)OC/C(O)=C(\C#N)c1nc2ccccc2[nH]1	nt	nt	nt	nt	9.8	10.6
C=C(C)COc1ccc(-c2nc(N)ncc2Oc2ccccc2OC)c(O)c1	80.6	95.0	89.9	-4.28*	86.7	78.8
SMILES	H69AR inhibit	HUVEC inhibit	Lung fibro prol	Pyk2 oligo antag	HCT116 bCat-KO	PTEN del growth
O=C(Nc1nnc(-c2ccccc2)s1)c1cc(S(=O)(=O)N2CCOCC2)c(Cl)cc1Cl	10.0*	46.5	92.6	-1.34	34.8	64.9
CCOC(=O)c1cccc(NC(=O)c2cccnc2)c1	31.0*	101.6	nt	-0.44	106.4	102.9
Cc1ccc(-c2nn(-c3ccccc3)cc2/C=N/NC(=O)CSc2nnc(C)n2-c2ccccc2)cc1	nt	nt	nt	-1.57	3.6*	3.4*
CCOC(=O)Cn1c2c(c(=N)c3c1CCC3)CCC2	95.9	95.2	96.1	-0.41	93.8	92.2
COc1ccc(N(C)C(=O)c2ccc3nc(-c4ccccc4)c(-c4ccccc4)nc3c2)cc1	nt	nt	nt	-2.7	55.6	58.4
O=C(CSc1nnc(Nc2ccccc2F)s1)Nc1cccc(S(=O)(=O)N2CCCCC2)c1	nt	nt	nt	nt	63.7	60.3
N#CCCn1cc(C(=O)Nc2ccccc2Br)c(-c2cc3ccccc3o2)n1	nt	nt	nt	nt	71.0	48.1
S=C(Nc1ccc(Cl)c(Cl)c1)NC1CCCCC1	nt	nt	nt	-1.7	7.9	4.8
CCCCc1cc(O)c(CCCC)c(O)c1	105.1	69.9	79.7	-3.67*	26.2	44.2
CCOC(=O)Cc1csc(NC(=O)CSc2ncnc3c2cnn3-c2ccccc2Cl)n1	41.9	102.3	107.5	-2.29	81.0	70.6
Cc1ccc(Cn2c(=N)n(CC(O)COc3ccccc3)c3ccccc32)cc1 (stereo not given)	-0.1*	2.7*	22.1*	0.39	0.5*	0.5*
Nc1cc(Br)c(N)c(Br)c1	23.0*	92.4	97.3	-1.13	93.5	98.5
N#CC1=C(N)Oc2ccc3ccc(O)cc3c2C1c1cccnc1 (stereo not given)	nt	nt	nt	-3.2*	88.7	90.2
CCOC(=O)c1cnn(Cc2ccccc2)c1N	92.4	91.8	96.8	-0.13	101.5	102.6
CC(=O)Nc1ccc(S(=O)(=O)Nc2nc3c(s2)CCCC3)cc1	81.5	103.3	97.9	-0.1	99.2	101.3
CC(C)(C)NCC(O)COc1c(F)cc(Br)cc1F (stereo not given)	nt	nt	nt	-0.52	102.6	116.9
COCCOC(=O)c1[nH]c2c(c1C)C(=O)CC(c1ccco1)C2 (stereo not given)	26.1*	44.8	53.2	nt	17.2	19.2
Cc1ccc(-n2nnnc2SCC(=O)Nc2ccc3c(c2)OCCO3)cc1C	47.1	55.3	105.0	0.12	79.2	92.0
CC1(C)Cc2c(c(-c3ccco3)nc3sc4c(NCCN5CCOCC5)ncnc4c23)CO1	nt	nt	nt	nt	1.6*	1.4*
COc1ccc2cc3cc(C(=O)NCc4ccco4)oc3nc2c1	92.8	74.3	107.2	-0.1	90.9	85.3
O=C1N(Nc2ccccc2)C(c2ccc(Br)cc2)C12CCCC2 (stereo not given)	91.3	103.3	94.1	-0.92	90.2	81.4
CCOc1cccc2sc(NC(=O)c3ccc(Br)s3)nc12	29.8*	86.1	96.6	nt	58.5	58.8
Cc1nn(C(=O)c2ccco2)c(C)c1CN1C(=O)c2ccccc2C1=O	110.8	100.3	96.8	-0.47	106.0	100.0
CCOC(=O)c1ccc(-c2ccc(C3Nc4ccccc4C(=O)N3O)o2)cc1 (stereo not given)	nt	nt	nt	nt	5.4*	5.6
